Lmaj promast: reduces viability of Leishmania major promastigotes. resazurin fluorescence viability. inhibition, % at 10 µM. 200,000 compounds, 9% hits. AID 1063; in the data active = inhibition above about 50%;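 also: promastigotes grown with compound for 44 hours at 28 °C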
MPTP inh: blocks calcium-induced mitochondrial swelling; isolated mouse mitochondria, Ca2+ swelling absorbance, 30 min; inhibition, % at 10 µM; 360,000 compounds, 1.4% hits; AID 602449;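 active = inhibition of 50% or more, scaled per plate between neutral and stimulator controls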;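 also: 0% = DMSO wells given calcium and 100% = 1 mM EGTA wells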
Redox H2O2 prof: compounds producing H2O2 with reducing agent – biochemical, NIH compound library profiling, artefact control for MLSCN library redox annotation, primary screen; DTT-dependent redox cycling H2O2, phenol red/HRP absorbance; 100% = 100 µM peroxide control, 0% = buffer; activation, % at 10 µM; 200,000 compounds, 0.03% hits;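 active = activation of at least 50% relative to the plate's high and low controls in the primary single-dose screen; inactive = activation below 50%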;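 also: compound incubated with DTT at 0.8 mM final as the reducing agent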
T cruzi repl: T. cruzi replication inhibition | T. cruzi beta-gal in NIH3T3, luminescence, 90 h | inhibition, % (concentration not given with the values) | 300,000 compounds, 1.4% hits | AID 1885;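 active = mean inhibition across valid replicates above about 55%, limit read from the data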;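 also: signal also drops with host cell toxicity which is not excluded here; 0% = plate median of DMSO wells and 100% = zero luminescence signal; higher percent means less beta-gal luminescence so fewer parasites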
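Material: NIH/3T3 host cells with β-galactosidase reporter T. cruzi; Input: 5,000 host fibroblasts per well; Medium: DMEM, 2% fetal bovine serum; Compound: 50 nL DMSO compound solution per well; Schedule: 3 h host attachment, then at least 90 h co-culture; Detection: luminescent β-galactosidase signal after 60 min lysis.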
Hep lipid drop: modulators of hepatic lipid droplet formation; AML12 mouse hepatocytes, oleate lipid droplets, BODIPY imaging; inhibition, % at 6.5 µM; 240,000 compounds, 0.4% hits; AID 1656;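 active = lipid droplet intensity inhibited by at least 50%, with more than 500 cells counted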
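System: AML12 hepatocytes (mouse). Probe or stimulus: oleic acid at 100 µM to induce lipid droplet formation. Times: overnight treatment with compound plus oleate. Detection: Image-based BODIPY and DAPI two-channel analysis. Evaluation: percent inhibition of filter-corrected integrated lipid droplet intensity per well.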
* = called active by the depositor; . = no result given; ! = not active in a repeat. The sample as a whole holds a higher share of hits than the screen did.

SMILES | Lmaj promast | MPTP inh | Redox H2O2 prof | T cruzi repl | Hep lipid drop
FC(F)(F)c1cnc(COc2ccc(Cl)cc2Cl)c(Cl)c1 | . | 1 | . | -1 | 6
CNCCCOc1ccc(C(C)(C)c2ccccc2)cc1 | 100* | . | 0 | 28 | -2
Cc1ccc(NC(=S)NC(=O)c2cncc(Br)c2)cc1Cl | . | 18 | . | -5 | .
COC(=O)CN(c1cc([N+](=O)[O-])ccc1OC)S(C)(=O)=O | -2 | 0 | 0 | -22 | 2
CN(C)CCNC(NC(=O)c1cccs1)C(Cl)(Cl)Cl (centres undefined) | -2 | 1 | 0 | 24 | 4
COc1ccccc1N(CC(=O)NCc1ccccc1)C(=O)CCC(=O)Nc1nccs1 | . | 0 | . | 11 | -7
CCCN1C(=O)C(Cc2nc3ccccc3c(=O)n2-c2ccccc2)c2ccccc21 (centres undefined) | 89* | 0 | 0 | 40 | -2
O=[N+]([O-])c1nccn1CC(O)CO (centres undefined) | . | 0 | . | . | .
O=C(Nc1ccc([N+](=O)[O-])cc1)N1CCc2ccccc2C1 | . | 0 | . | 1 | 0
CN1CCN(NC(=O)Nc2cccc(Cl)c2Cl)CC1 | -3 | -4 | -1 | 57* | -16
CCCCOC(=O)C(C#N)c1nc2ccccc2nc1N1CCN(Cc2ccc3c(c2)OCO3)CC1 (centres undefined) | 69* | 2 | 0 | . | .
O=C(Nc1ccc2c(c1)OCCO2)C(=O)NC1CC1 | . | 0 | . | -8 | 1
CCCCCCOC(=O)C[N+](C)(C)CCOC1CC2CCC1(C)C2(C)C (centres undefined) | 100* | -2 | -1 | 72* | -4
COCCN(CC(=O)NC1CCCCC1)C(=O)/C=C/C(=O)c1ccc(OC)cc1O | 1 | -1 | 0 | 21 | 7
C/C(=N\NC(=O)c1ccccc1OCc1ccc(F)cc1)c1ccccn1 | . | 0 | . | . | .
O=C(O)c1cccc(N/N=C/c2sc(N3CCOCC3)nc2-c2ccccc2)c1 | 29 | -1 | -1 | 0 | 13
O=C(NCC(c1cccnc1)N1CCOCC1)c1cccc(Cl)c1 (centres undefined) | 32 | 0 | 0 | 3 | .
CCc1ccc(NC(=O)C(=O)NCCOc2ccccc2Cl)cc1 | 4 | 2 | 0 | 0 | 12
COc1cccc(C(=O)Oc2c(Br)cc(Br)cc2/C=N/NC(=O)c2cc(C)[nH]n2)c1 | 78* | -2 | 0 | 61* | 14
O=C(N/N=C/c1ccc(-c2cccc(C(F)(F)F)c2)o1)c1ccccc1O | 98* | 31 | 1 | -5 | -16
O=C1N/C(=N\N=C\c2ccc3ncccc3c2)SC1Cc1ccc(SC(F)F)cc1 (centres undefined) | 1 | 2 | -1 | 33 | 5
Cc1ccc(C)c(-c2[nH]ncc2CN2CCCC(CO)(Cc3ccccc3C)C2)c1 (centres undefined) | 73* | 2 | -1 | 33 | -31
O=C(Nc1ccc(Oc2cccc(C(F)(F)F)c2)nc1)c1ccccc1 | . | 28 | . | 11 | -5
CC(C)Cc1nnc(NC(=O)CCC(=O)N2CCN(Cc3ccc(Cl)cc3)CC2)s1 | . | -1 | . | 38 | -1
CCN1CCN(CCNC(=O)C2CCCN(Cc3nc(-c4cccc(Cl)c4)oc3C)C2)CC1 (centres undefined) | 94* | 0 | -1 | 23 | .
SMILES | Lmaj promast | MPTP inh | Redox H2O2 prof | T cruzi repl | Hep lipid drop
Cc1ccc(S(=O)(=O)N2CCN(CC(=O)NC3CCCc4ccccc43)CC2)cc1C (centres undefined) | 98* | 0 | 0 | 38 | -12
O=[N+]([O-])/C=C/c1cn(Cc2ccc(Cl)cc2)c2ccccc12 | 99* | -5 | 0 | 1 | -6
OCCC1CN(Cc2ccc3nonc3c2)CCN1Cc1ccsc1 (centres undefined) | -6 | 0 | 0 | 70* | -24
COc1ccc(NC(=O)CCN2CCN(S(=O)(=O)c3cc(Cl)ccc3OC)CC2)cc1 | 82* | -2 | 0 | 14 | 2
Cc1csc(NC(=O)c2cn3ccccc3n2)n1 | 13 | 1 | 0 | -4 | -19
Cc1ccc(O)c(C(=O)CC(=O)c2ccc(Cl)cc2)c1 | . | -1 | . | 6 | 18
O=C(/C=C/c1ccccc1[N+](=O)[O-])N1CCN(c2ccc(F)cc2)CC1 | 2 | 1 | 0 | -8 | 4
O=C(N/N=C/c1sc(N2CCCCC2)nc1-c1cccs1)C1CC1 | 69* | 0 | -1 | 5 | 13
Cc1cc(C)c2nc(NNC(=O)c3ccc(S(=O)(=O)N4CCc5ccccc5C4)cc3)sc2c1 | 99* | 3 | 0 | 59* | -9
Cc1cccc(NS(=O)(=O)c2cc(C(=O)N3CCc4ccccc4C3)ccc2Cl)c1C | 97* | 4 | 1 | 60* | .
